Experimental data from ChEMBL document CHEMBL1909506, “Synthesis and anti-tumor activities of N'-benzylidene-2-(4-oxothieno[2,3-d]pyrimidin-3(4H)-yl)acetohydrazone derivatives” (Bioorg Med Chem Lett, 2011).
Calls of active or inactive are those of the source. The rule behind the calls is not given here.

Experiments:
A549 [1] = assay: Cytotoxicity against human A549 cells assessed as growth inhibition at 20 uM after 48 hrs by MTT assay; format: functional; conditions: for inhibition of growth at 20 µM: A549, 48 h, read-out: GI
Outline: (§1)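 Single-concentration screen at 20 µM. Cell growth inhibition read by standard MTT assay after 48 h treatment and expressed as inhibition ratio.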

HeLa [2] = assay: Cytotoxicity against human HeLa cells assessed as growth inhibition at 20 uM after 48 hrs by MTT assay; format: functional; conditions: for inhibition of growth at 20 µM: read-out: GI; outline: as §1
MDA-MB-231 [3] = assay: Cytotoxicity against human MDA-MB-231 cells assessed as growth inhibition at 20 uM after 48 hrs by MTT assay; format: functional; conditions: for inhibition of growth at 20 µM: MDA-MB-231, 48 h, read-out: GI; outline: as §1
[4] = target: Induced myeloid leukemia cell differentiation protein Mcl-1 (Homo sapiens) (UniProt Q07820); assay: Inhibition of mouse/human MCL1 expressed in Escherichia coli BL21 at 1 uM to 50 uM using FAM-labeled Bid-BH3 as tracer by fluorescence polarization assay
HEK-293T = assay: Cytotoxicity against human HEK293T cells assessed as growth inhibition after 48 hrs by MTT assay; format: cell-based
Outline: (§2)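 Dose-response MTT assay, 48 h exposure. Compounds run at multiple concentrations; IC50 taken as the concentration giving 50% growth inhibition. HEK-293T (human embryonic kidney cells transformed with adenovirus 5 DNA and SV40 large T-antigen) served as the normal-cell model.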

HeLa [5] = assay: Cytotoxicity against human HeLa cells assessed as growth inhibition after 48 hrs by MTT assay; format: functional, cell-based; outline: as §2
A549 [6] = assay: Cytotoxicity against human A549 cells assessed as growth inhibition after 48 hrs by MTT assay; format: functional, cell-based; conditions: for IC50: A549, 48 h; outline: as §2
MDA-MB-231 [7] = assay: Cytotoxicity against human MDA-MB-231 cells assessed as growth inhibition after 48 hrs by MTT assay; format: functional, cell-based; conditions: for IC50: MDA-MB-231, 48 h; outline: as §2
HeLa [8] = assay: Induction of apoptosis in human HeLa cells assessed as sub-diploid DNA content at 20 uM after 24 hrs using PI staining by flow cytometry (reference value: 6%); format: functional
HeLa [9] = assay: Induction of apoptosis in human HeLa cells assessed as increase in level of cleaved caspase-3 at 20 uM after 12 hrs by immunoblotting; format: functional, cell-based
HeLa [10] = assay: Induction of apoptosis in human HeLa cells assessed as increase in level of cleaved PARP at 20 uM after 12 hrs by immunoblotting; format: functional, cell-based
[11] = target: Induced myeloid leukemia cell differentiation protein Mcl-1 (Homo sapiens) (UniProt Q07820); assay: Inhibition of mouse/human MCL1 expressed in Escherichia coli BL21 at 50 uM using FAM-labeled Bid-BH3 as tracer by fluorescence polarization assay

Row | SMILES | growth inhibition (GI) (A549 [1]) | growth inhibition (GI) (HeLa [2]) | growth inhibition (GI) (MDA-MB-231 [3]) | inhibition [4] | inhibition of growth at 20 µM (A549 [1]) | inhibition of growth at 20 µM (HeLa [2]) | inhibition of growth at 20 µM (MDA-MB-231 [3]) | other results
1 | O=C(Cn1cnc2scc(-c3ccc(Cl)cc3)c2c1=O)N/N=C/c1ccc(O)c(O)c1 | inactive | inactive | inactive | inactive |  |  |  | 
2 | O=C(Cn1cnc2scc(-c3ccc4ccccc4c3)c2c1=O)N/N=C/c1ccccc1O |  |  |  | inactive | 44% | 22% | 36% | 
3 | N#Cc1ccc(/C=N/NC(=O)Cn2cnc3scc(-c4ccc(Cl)cc4)c3c2=O)cc1 | inactive | inactive | inactive | inactive |  |  |  | 
4 | O=C(Cn1cnc2scc(-c3ccc(Cl)cc3)c2c1=O)N/N=C/c1ccccc1O |  |  |  | inactive | 48% | 43% | 39% | 
5 | O=C(Cn1cnc2sc3c(c2c1=O)CCC3)N/N=C/c1ccc(Cl)c(F)c1 |  |  |  | inactive | 47% | 54% | 29% | 
6 | O=C(Cn1cnc2scc(-c3ccc4ccccc4c3)c2c1=O)N/N=C/c1ccc(Cl)c(F)c1 | inactive | inactive | inactive | inactive |  |  |  | 
7 | O=C(Cn1cnc2sc3c(c2c1=O)CCCC3)N/N=C/c1ccc(C(F)(F)F)cc1 |  |  |  | inactive | 23% | 34% | 30% | 
8 | O=C(Cn1cnc2sc3c(c2c1=O)CCCC3)N/N=C/c1ccc(Cl)c([N+](=O)[O-])c1 |  |  |  | inactive | 10% | 27% | 38% | 
9 | N#Cc1ccc(/C=N/NC(=O)Cn2cnc3scc(-c4ccc5ccccc5c4)c3c2=O)cc1 | inactive | inactive | inactive | inactive |  |  |  | 
10 | O=C(Cn1cnc2sc3c(c2c1=O)CCCC3)N/N=C/c1ccccc1O |  |  |  | inactive | 18% | 34% | 29% | IC50 (HEK-293T): > 50 µM; IC50 (HeLa [5]): 40 µM; IC50 (A549 [6]): > 50 µM; IC50 (MDA-MB-231 [7]): 16 µM
11 | Cc1csc2ncn(CC(=O)N/N=C/c3ccc(Cl)c(F)c3)c(=O)c12 | inactive | inactive | inactive | inactive |  |  |  | 
12 | O=C(Cn1cnc2sc3c(c2c1=O)CCCC3)N/N=C/c1ccc(Cl)c(F)c1 |  |  |  | inactive | 26% | 41% | 39% | 
13 | O=C(Cn1cnc2sc3c(c2c1=O)CCCCC3)N/N=C/c1ccccc1O |  |  |  | inactive | 29% | 36% | 40% | 
14 | O=C(Cn1cnc2scc(-c3ccc(Cl)cc3)c2c1=O)N/N=C/c1cccc([N+](=O)[O-])c1 | inactive | inactive | inactive | inactive |  |  |  | 
15 | O=C(Cn1cnc2sc3c(c2c1=O)CCCCC3)N/N=C/c1ccc(O)cc1 | inactive | inactive | inactive | inactive |  |  |  | 
16 | O=C(Cn1cnc2scc(-c3ccc4ccccc4c3)c2c1=O)N/N=C/c1cccc([N+](=O)[O-])c1 | inactive | inactive | inactive | inactive |  |  |  | 
17 | O=C(Cn1cnc2sc3c(c2c1=O)CCC3)N/N=C/c1ccccc1O |  |  |  | inactive | 22% | 23% | 36% | 
18 | O=C(Cn1cnc2scc(-c3ccc(Cl)cc3)c2c1=O)N/N=C/c1ccc(Cl)c([N+](=O)[O-])c1 |  |  |  | inactive | 58% | 74% | 78% | IC50 (HEK-293T): > 50 µM; Activity (HeLa [8]): 22%; Activity (HeLa [9]): Active; Activity (HeLa [10]): Active; IC50 (HeLa [5]): 11 µM; growth inhibition (GI) (HeLa [5]): Dose-dependent effect; growth inhibition (GI) (A549 [6]): Dose-dependent effect; IC50 (A549 [6]): 20 µM; growth inhibition (GI) (MDA-MB-231 [7]): Dose-dependent effect; IC50 (MDA-MB-231 [7]): 32 µM

Row | SMILES | growth inhibition (GI) (A549 [1]) | growth inhibition (GI) (HeLa [2]) | growth inhibition (GI) (MDA-MB-231 [3]) | inhibition [4] | inhibition of growth at 20 µM (A549 [1]) | inhibition of growth at 20 µM (HeLa [2]) | inhibition of growth at 20 µM (MDA-MB-231 [3]) | other results
19 | N#Cc1ccc(/C=N/NC(=O)Cn2cnc3scc(-c4ccccc4)c3c2=O)cc1 | inactive | inactive | inactive | inactive |  |  |  | 
20 | Cc1csc2ncn(CC(=O)N/N=C/c3ccccc3O)c(=O)c12 | inactive | inactive |  | inactive |  |  | 30% | inhibition [11]: 40%
21 | O=C(Cn1cnc2scc(-c3ccccc3)c2c1=O)N/N=C/c1ccc(Cl)c(F)c1 | inactive | inactive | inactive | inactive |  |  |  | 
22 | O=C(Cn1cnc2scc(-c3ccc4ccccc4c3)c2c1=O)N/N=C/c1ccc(O)c(O)c1 | inactive | inactive | inactive | inactive |  |  |  | inhibition [11]: 40%
23 | O=C(Cn1cnc2scc(-c3ccc(Cl)cc3)c2c1=O)N/N=C/c1ccc(Cl)c(F)c1 | inactive | inactive | inactive | inactive |  |  |  | 
24 | O=C(Cn1cnc2sc3c(c2c1=O)CCCCC3)N/N=C/c1cccc(O)c1 | inactive | inactive | inactive | inactive |  |  |  | 
25 | O=C(Cn1cnc2scc(-c3ccccc3)c2c1=O)N/N=C/c1ccccc1O |  |  |  | inactive | 26% | 31% | 30% | 
26 | N#Cc1ccc(/C=N/NC(=O)Cn2cnc3sc4c(c3c2=O)CCCCC4)cc1 |  |  |  | inactive | 10% | 11% | 14% | 
27 | N#Cc1ccc(/C=N/NC(=O)Cn2cnc3sc4c(c3c2=O)CCCC4)cc1 | inactive | inactive | inactive | inactive |  |  |  | 
28 | N#Cc1ccc(/C=N/NC(=O)Cn2cnc3sc4c(c3c2=O)CCC4)cc1 | inactive | inactive | inactive | inactive |  |  |  | 
29 | Cc1cc(-c2csc3ncn(CC(=O)N/N=C/c4ccccc4O)c(=O)c23)ccc1Cl |  |  |  | inactive | 35% | 33% | 37% | 
30 | O=C(Cn1cnc2sc3c(c2c1=O)CCC3)N/N=C/c1cccc(O)c1 | inactive | inactive | inactive | inactive |  |  |  | 
31 | Cc1csc2ncn(CC(=O)N/N=C/c3ccc(C#N)cc3)c(=O)c12 | inactive | inactive | inactive | inactive |  |  |  | 
32 | O=C(Cn1cnc2sc3c(c2c1=O)CCC3)N/N=C/c1ccc(O)cc1 |  |  |  | inactive | 27% | 29% | 25% | 
33 | O=C(Cn1cnc2sc3c(c2c1=O)CCCCC3)N/N=C/c1ccc(Cl)c(F)c1 |  |  |  | inactive | 43% | 50% | 28% | 
34 | O=C(Cn1cnc2sc3c(c2c1=O)CCC3)N/N=C/c1ccc(Cl)c([N+](=O)[O-])c1 | inactive |  |  | inactive |  | 34% | 41% | 
35 | Cc1csc2ncn(CC(=O)N/N=C/c3ccc(Cl)c([N+](=O)[O-])c3)c(=O)c12 |  |  |  | inactive | 13% | 18% | 13% | 
